Positions of bridges follow the written chain, without caps; N, C: chain ends. Non-standard residues stand in square brackets, D forms with d. Residues, ends and D or L forms follow the SMILES beside them. dBip = N[C@H](Cc1ccc(-c2ccccc2)cc1)C(=O)O; dPhe(4-Cl) = N[C@H](Cc1ccc(Cl)cc1)C(=O)O; 2Nal = N[C@@H](Cc1ccc2ccccc2c1)C(=O)O; d2Nal = N[C@H](Cc1ccc2ccccc2c1)C(=O)O; 3Pal = N[C@@H](Cc1cccnc1)C(=O)O
Experiments:
Somatostatin receptor = experiment: Compound was tested for in vitro SRIF inhibition of GH release in rats; type: functional
Method in brief: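 Adult male rat anterior pituitary cells, dispersed with trypsin/DNase, cultured 4-5 days. Then 3 h at 37 °C in medium 199 with 1% BSA, GHRH(1-29)NH2 1 nM and SRIF 1 nM, with analogue at six doses (up to 10 µM, some to 100 µM), triplicate wells. GH in medium measured by double-antibody RIA. Antagonist IC50 taken from n separate dose-response curves.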

[1] = target: Somatostatin receptor type 1 (Homo sapiens, UniProt P30872); experiment: Binding affinity towards cloned human somatostatin 1 (hsst) receptor
Sequence of Somatostatin receptor type 1 (P30872 whole entry): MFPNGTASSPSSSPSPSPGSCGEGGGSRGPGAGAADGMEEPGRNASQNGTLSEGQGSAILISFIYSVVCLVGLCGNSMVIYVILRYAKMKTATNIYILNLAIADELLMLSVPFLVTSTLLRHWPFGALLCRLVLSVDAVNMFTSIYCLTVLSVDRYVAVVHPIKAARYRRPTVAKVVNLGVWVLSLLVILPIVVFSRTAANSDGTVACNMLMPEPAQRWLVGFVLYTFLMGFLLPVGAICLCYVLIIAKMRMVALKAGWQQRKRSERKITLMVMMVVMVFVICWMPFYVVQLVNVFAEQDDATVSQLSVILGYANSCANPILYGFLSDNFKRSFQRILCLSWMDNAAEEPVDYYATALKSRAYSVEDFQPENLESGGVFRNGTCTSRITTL
Method in brief: (§1)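 Membranes from CHO-K1 cells stably transfected with the human receptor subtype (calcium phosphate transfection, G418 selection), homogenised and washed in Tris-HCl. Separated by filtration on PEI-soaked GF/C filters; nonspecific binding with 1.0 µM SRIF.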

[2] = target: Somatostatin receptor type 4 (Homo sapiens, UniProt P31391); experiment: Binding affinity towards cloned human somatostatin 4 (hsst) receptor
Sequence of Somatostatin receptor type 4 (P31391 whole entry): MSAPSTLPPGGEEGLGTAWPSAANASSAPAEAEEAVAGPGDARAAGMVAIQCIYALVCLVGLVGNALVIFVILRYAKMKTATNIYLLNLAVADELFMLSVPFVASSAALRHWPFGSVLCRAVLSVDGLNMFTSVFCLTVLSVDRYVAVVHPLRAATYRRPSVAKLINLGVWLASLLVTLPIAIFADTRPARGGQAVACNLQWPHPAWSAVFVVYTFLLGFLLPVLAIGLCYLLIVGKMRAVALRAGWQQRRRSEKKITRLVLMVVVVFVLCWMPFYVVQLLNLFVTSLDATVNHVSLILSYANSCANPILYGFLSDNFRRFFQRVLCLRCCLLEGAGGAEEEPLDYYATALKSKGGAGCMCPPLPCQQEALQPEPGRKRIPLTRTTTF

[3] = target: Somatostatin receptor type 2 (Homo sapiens, UniProt P30874); experiment: Binding affinity towards cloned human somatostatin 2 (hsst) receptor; method in brief: as §1
Sequence of Somatostatin receptor type 2 (P30874 whole entry): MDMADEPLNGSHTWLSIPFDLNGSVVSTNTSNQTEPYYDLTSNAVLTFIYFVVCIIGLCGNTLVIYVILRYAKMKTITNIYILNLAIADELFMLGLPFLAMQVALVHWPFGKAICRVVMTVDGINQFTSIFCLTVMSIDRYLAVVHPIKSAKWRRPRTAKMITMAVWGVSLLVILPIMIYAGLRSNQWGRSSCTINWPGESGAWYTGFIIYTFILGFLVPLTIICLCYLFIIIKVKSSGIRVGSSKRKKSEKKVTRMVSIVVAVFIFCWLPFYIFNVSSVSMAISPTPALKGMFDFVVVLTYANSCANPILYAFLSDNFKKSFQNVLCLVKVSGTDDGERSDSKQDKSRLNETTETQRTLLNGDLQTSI

[4] = target: Somatostatin receptor type 5 (Homo sapiens, UniProt P35346); experiment: Binding affinity towards cloned human somatostatin 5 (hsst) receptor; method in brief: as §1
Sequence of Somatostatin receptor type 5 (P35346 whole entry): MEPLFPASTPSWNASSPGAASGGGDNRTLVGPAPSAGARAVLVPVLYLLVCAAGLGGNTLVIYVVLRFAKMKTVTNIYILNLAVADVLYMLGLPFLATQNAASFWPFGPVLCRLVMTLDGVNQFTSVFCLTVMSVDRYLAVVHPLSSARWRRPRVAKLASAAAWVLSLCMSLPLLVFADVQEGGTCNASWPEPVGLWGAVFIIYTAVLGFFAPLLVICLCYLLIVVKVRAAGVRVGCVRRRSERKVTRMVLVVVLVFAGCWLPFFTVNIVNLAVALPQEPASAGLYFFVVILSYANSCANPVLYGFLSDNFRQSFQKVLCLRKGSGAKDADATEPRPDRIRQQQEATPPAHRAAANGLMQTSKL

[5] = target: Somatostatin receptor type 3 (Homo sapiens, UniProt P32745); experiment: Binding affinity towards cloned human somatostatin 3 (hsst) receptor; method in brief: as §1
Sequence of Somatostatin receptor type 3 (P32745 whole entry): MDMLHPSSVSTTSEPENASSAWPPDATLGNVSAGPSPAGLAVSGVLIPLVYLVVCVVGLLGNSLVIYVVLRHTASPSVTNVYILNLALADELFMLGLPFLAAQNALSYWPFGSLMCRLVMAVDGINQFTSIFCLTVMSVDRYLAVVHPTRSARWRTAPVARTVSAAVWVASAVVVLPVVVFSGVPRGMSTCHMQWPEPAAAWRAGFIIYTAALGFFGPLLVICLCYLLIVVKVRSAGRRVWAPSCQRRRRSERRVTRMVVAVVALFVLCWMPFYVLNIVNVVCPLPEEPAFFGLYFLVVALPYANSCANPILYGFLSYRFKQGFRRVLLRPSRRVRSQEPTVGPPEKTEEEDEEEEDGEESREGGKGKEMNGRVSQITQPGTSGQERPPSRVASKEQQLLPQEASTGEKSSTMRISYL

IC50 (Somatostatin receptor) | IC50 [1] | IC50 [2] | Ki [3] | Ki [4] | IC50 [5] | SMILES
180 µM | 1040 nM | 605 nM | 202 nM |  |  | C[C@@H](O)[C@@H]1NC(=O)[C@H](CCCCN)NC(=O)[C@@H](Cc2c[nH]c3ccccc23)NC(=O)[C@H](Cc2ccc(O)cc2)NC(=O)[C@H](NC(=O)[C@H](N)Cc2ccc3ccccc3c2)CSSC[C@@H](C(=O)N[C@@H](Cc2ccc3ccccc3c2)C(N)=O)NC1=O
0.905 µM | 1000 nM | 1000 nM | 291 nM | 2360 nM | 934 nM | C[C@@H](O)[C@H](NC(=O)[C@@H]1CSSC[C@@H](NC(=O)[C@@H](N)Cc2ccccc2)C(=O)N[C@@H](Cc2cccnc2)C(=O)N[C@H](Cc2c[nH]c3ccccc23)C(=O)N[C@@H](CCCCN)C(=O)N[C@@H]([C@@H](C)O)C(=O)N1)C(N)=O
0.0648 µM |  |  |  |  |  | CC(C)[C@@H]1NC(=O)[C@H](CCCCN)NC(=O)[C@@H](Cc2c[nH]c3ccccc23)NC(=O)[C@H](Cc2ccc(O)cc2)NC(=O)[C@H](NC(=O)[C@@H](N)Cc2ccc(O)cc2)CSSC[C@@H](C(=O)N[C@H](Cc2ccc3ccccc3c2)C(N)=O)NC1=O
0.28 µM | 1000 nM | 1000 nM | 46.1 nM | 1250 nM | 2280 nM | CC(C)[C@@H]1NC(=O)[C@H](CCCCN)NC(=O)[C@@H](Cc2c[nH]c3ccccc23)NC(=O)[C@H](Cc2ccc(O)cc2)NC(=O)[C@H](NC(=O)[C@@H](N)Cc2ccc3ccccc3c2)CSSC[C@@H](C(=O)N[C@H](Cc2ccc3ccccc3c2)C(N)=O)NC1=O
0.375 µM |  |  |  |  |  | CC(C)[C@@H]1NC(=O)[C@H](CCCCN)NC(=O)[C@@H](Cc2c[nH]c3ccccc23)NC(=O)[C@H](Cc2ccc(O)cc2)NC(=O)[C@H](NC(=O)[C@H](N)Cc2ccc3ccccc3c2)CSSC[C@H](C(=O)N[C@H](Cc2ccc3ccccc3c2)C(N)=O)NC1=O
0.058 µM | 535 nM | 1000 nM | 123 nM | 769 nM | 373 nM | CC(C)[C@@H]1NC(=O)[C@H](CCCCN)NC(=O)[C@@H](Cc2c[nH]c3ccccc23)NC(=O)[C@H](Cc2cccnc2)NC(=O)[C@H](NC(=O)[C@@H](N)Cc2ccccc2)CSSC[C@@H](C(=O)N[C@@H](Cc2ccc3ccccc3c2)C(N)=O)NC1=O (H-F[dC][3Pal][dW]KVC[2Nal]-NH2; disulfide 2-7)
0.053 µM | 1000 nM | 943 nM | 82.5 nM | 501 nM | 68 nM | CC(C)[C@@H]1NC(=O)[C@H](CCCCN)NC(=O)[C@@H](Cc2c[nH]c3ccccc23)NC(=O)[C@H](Cc2c[nH]cn2)NC(=O)[C@H](NC(=O)[C@@H](N)Cc2ccc3ccccc3c2)CSSC[C@@H](C(=O)N[C@@H](Cc2ccc3ccccc3c2)C(N)=O)NC1=O (H-[2Nal][dC]H[dW]KVC[2Nal]-NH2; disulfide 2-7)
0.05 µM |  |  |  |  |  | CC(C)[C@@H]1NC(=O)[C@H](CCCCN)NC(=O)[C@@H](Cc2c[nH]c3ccccc23)NC(=O)[C@H](Cc2ccc(O)cc2)NC(=O)[C@H](NC(=O)[C@@H](N)Cc2ccc3ccccc3c2)CSSC[C@@H](C(=O)N[C@@H](Cc2ccc(O)cc2)C(N)=O)NC1=O (H-[2Nal][dC]Y[dW]KVCY-NH2; disulfide 2-7)
0.0151 µM | 506 nM | 1000 nM | 75.9 nM | 524 nM | 171 nM | CC(C)[C@@H]1NC(=O)[C@H](CCCCN)NC(=O)[C@@H](Cc2c[nH]c3ccccc23)NC(=O)[C@H](Cc2cccnc2)NC(=O)[C@H](NC(=O)[C@@H](N)Cc2ccc3ccccc3c2)CSSC[C@@H](C(=O)N[C@@H](Cc2ccc3ccccc3c2)C(N)=O)NC1=O (H-[2Nal][dC][3Pal][dW]KVC[2Nal]-NH2; disulfide 2-7)
3.03 µM | 1000 nM | 2840 nM | 706 nM | 1840 nM | 1130 nM | CC(C)[C@H](NC(=O)[C@H](CCCCN)NC(=O)[C@@H](Cc1c[nH]c2ccccc12)NC(=O)[C@H](Cc1ccc(O)cc1)NC(=O)[C@@H](Cc1ccc(Cl)cc1)NC(=O)[C@@H](N)Cc1ccc2ccccc2c1)C(=O)N[C@@H](Cc1ccccc1)C(=O)N[C@H](C(N)=O)[C@@H](C)O (H-[2Nal][dPhe(4-Cl)]Y[dW]KVFT-NH2)
3.96 µM | 1000 nM | 1000 nM | 144 nM | 21.6 nM | 89.9 nM | CC(C)[C@H](NC(=O)[C@H](CCCCN)NC(=O)[C@@H](Cc1c[nH]c2ccccc12)NC(=O)[C@H](Cc1ccc(O)cc1)NC(=O)[C@@H](Cc1ccc(Cl)cc1)NC(=O)[C@H](N)Cc1ccc2ccccc2c1)C(=O)N[C@@H](Cc1ccccc1)C(=O)N[C@H](C(N)=O)[C@@H](C)O (H-[d2Nal][dPhe(4-Cl)]Y[dW]KVFT-NH2)
1.36 µM | 494 nM | 312 nM | 68.5 nM | 744 nM | 292 nM | CC(C)[C@@H]1NC(=O)[C@H](CCCCN)NC(=O)[C@@H](Cc2c[nH]c3ccccc23)NC(=O)[C@H](Cc2ccc(O)cc2)NC(=O)[C@@H](NC(=O)[C@H](N)Cc2ccc3ccccc3c2)CSSC[C@H](C(=O)N[C@@H](Cc2ccc3ccccc3c2)C(N)=O)NC1=O (stereo in doubt; 23)

SMILES | IC50 (Somatostatin receptor) | IC50 [1] | IC50 [2] | Ki [3] | Ki [4] | IC50 [5]
C[C@@H](O)[C@H](NC(=O)[C@@H]1CSSC[C@@H](NC(=O)[C@@H](N)Cc2ccc(O)cc2)C(=O)N[C@@H](Cc2cccnc2)C(=O)N[C@H](Cc2c[nH]c3ccccc23)C(=O)N[C@@H](CCCCN)C(=O)N[C@@H]([C@@H](C)O)C(=O)N1)C(N)=O | 98.65 µM | 1000 nM | 1000 nM | 1000 nM |  | 1380 nM
CC(=O)N[C@@H](Cc1ccc2ccccc2c1)C(=O)N[C@@H]1CSSC[C@@H](C(=O)N[C@@H](Cc2ccc3ccccc3c2)C(N)=O)NC(=O)[C@H](C(C)C)NC(=O)[C@H](CCCCN)NC(=O)[C@@H](Cc2c[nH]c3ccccc23)NC(=O)[C@H](Cc2ccc(O)cc2)NC1=O (Ac-[2Nal][dC]Y[dW]KVC[2Nal]-NH2; disulfide 2-7) | 0.0567 µM | 1020 nM | 1000 nM | 48.2 nM | 130 nM | 144 nM
CC(C)[C@@H]1NC(=O)[C@H](CCCCN)NC(=O)[C@@H](Cc2c[nH]c3ccccc23)NC(=O)[C@H](Cc2ccc(O)cc2)NC(=O)[C@H](NC(=O)[C@H](N)Cc2ccc(-c3ccccc3)cc2)CSSC[C@@H](C(=O)N[C@@H](Cc2ccc3ccccc3c2)C(N)=O)NC1=O (H-[dBip][dC]Y[dW]KVC[2Nal]-NH2; disulfide 2-7) | 0.81 µM | 1440 nM | 1000 nM | 793 nM | 243 nM | 466 nM

Source: ChEMBL document CHEMBL1131316, “Potent antagonists of somatostatin: synthesis and biology” (J Med Chem, 1998)
